Source: ChEMBL document CHEMBL1155718, “The complestatins as HIV-1 integrase inhibitors. Efficient isolation, structure elucidation, and inhibitory activities of isocomplestatin, chloropeptin I, new complestatins, A and B, and acid-hydrolysis products of chloropeptin I” (J Nat Prod, 2001)
pIC50: −log10 of the molar value.

Columns and labels:
[1] = system: Human immunodeficiency virus 1; assay: Antiviral activity against HIV1 assessed as inhibition of viral spread in infected cells; type: functional
In short: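 HIV-1 multiple-cycle replication (viral spread) assay in cell culture. Inhibition was expressed as IC95, and in some cases also as IC50.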

[2] = biological target: T1, Human immunodeficiency virus type 1 integrase (Human immunodeficiency virus 1, UniProt Q7ZJM1); assay: Inhibition of HIV1 integrase strand transfer activity
In short: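 Staged strand transfer assay using complexes preassembled on viral donor DNA with recombinantly expressed HIV-1 integrase. IC50 was reported.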

[3] = biological target: T1, Human immunodeficiency virus type 1 integrase; assay: Inhibition of HIV1 integrase 3' processing/strand transfer coupled activity
In short: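 In vitro assay with recombinant HIV-1 integrase that recapitulates the staged integration process, measuring coupled 3′-processing and strand transfer. IC50 was reported.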

[4] = biological target: T1, Human immunodeficiency virus type 1 integrase; assay: Inhibition of integration activity of HIV1 intact integrase
[5] = biological target: T1, Human immunodeficiency virus type 1 integrase; assay: Inhibition of disintegration activity of HIV1 intact integrase
In short: (§1)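 Disintegration activity was measured with both full-length HIV-1 integrase and its catalytic core domain (amino acids 50-212). IC50 was reported.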

[6] = biological target: T1, Human immunodeficiency virus type 1 integrase; assay: Inhibition of disintegration activity of HIV1 integrase catalytic core domain (50 to 212); in short: as §1
[7] = Inhibition of HIV1 recombinant gp120/CD4 interaction by ELISA
[8] = system: Human immunodeficiency virus; assay: Antiviral activity against HIV; type: functional, organism-based; details: Human immunodeficiency virus 1
[9] = system: Human immunodeficiency virus; assay: Antiviral activity against HIV PIC; type: functional, organism-based; details: Human immunodeficiency virus 1, PIC
In short: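 Preintegration complexes were isolated from HIV-1-infected cells and tested for integration activity in vitro. IC50 was reported.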

T1 sequence (Q7ZJM1 whole entry): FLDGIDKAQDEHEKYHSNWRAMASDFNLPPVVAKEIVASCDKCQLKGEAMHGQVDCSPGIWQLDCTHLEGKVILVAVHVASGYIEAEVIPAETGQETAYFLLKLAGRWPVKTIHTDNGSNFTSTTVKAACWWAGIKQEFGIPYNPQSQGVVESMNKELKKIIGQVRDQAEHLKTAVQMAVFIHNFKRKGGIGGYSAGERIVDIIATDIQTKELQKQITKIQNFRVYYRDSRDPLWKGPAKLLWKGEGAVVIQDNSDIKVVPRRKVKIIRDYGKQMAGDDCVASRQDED

Row | pIC50 [2] | pIC50 [3] | Structure (SMILES) | IC95 [1] [µM] | other results
1 | 5.10 | 6.22 | CN1C(=O)[C@@H](c2cc(Cl)c(O)c(Cl)c2)NC(=O)[C@@H]2NC(=O)[C@@H](c3cc(Cl)c(O)c(Cl)c3)NC(=O)[C@H](NC(=O)C(=O)c3cc(Cl)c(O)c(Cl)c3)Cc3c[nH]c4c(cccc34)-c3cc2cc(c3O)Oc2ccc(cc2)C[C@H]1C(=O)O | 5 | 
2 | 4.90 | 5.77 | CN1C(=O)[C@@H](c2cc(Cl)c(O)c(Cl)c2)NC(=O)[C@@H]2NC(=O)[C@@H](c3cc(Cl)c(O)c(Cl)c3)NC(=O)[C@H](NC(=O)C(=O)c3cc(Cl)c(O)c(Cl)c3)CC3(O)C(=O)Nc4cc(ccc43)-c3cc2cc(c3O)Oc2ccc(cc2)C[C@H]1C(=O)N[C@@H](C(=O)O)c1ccc(O)cc1 (stereo partly drawn) [COMPLESTATIN B] |  | 
3 | 5.40 | 6.70 | CN1C(=O)[C@@H](c2cc(Cl)c(O)c(Cl)c2)NC(=O)[C@@H]2NC(=O)[C@@H](c3cc(Cl)c(O)c(Cl)c3)NC(=O)[C@H](NC(=O)C(=O)c3cc(Cl)c(O)c(Cl)c3)Cc3c[nH]c4cc(ccc34)-c3cc2cc(c3O)Oc2ccc(cc2)C[C@H]1C(=O)N[C@@H](C(=O)O)c1ccc(O)cc1 [ISOCOMPLESTATIN] | 5 | pIC50 [4]: 5.52; pIC50 [5]: 6.30; pIC50 [6]: 6.30; pIC50 [7]: 5.70; pIC50 [8]: 6.70; pIC50 [9]: 5.52
4 | 5.22 | 6.30 | CN1C(=O)[C@@H](c2cc(Cl)c(O)c(Cl)c2)NC(=O)[C@@H]2NC(=O)[C@@H](c3cc(Cl)c(O)c(Cl)c3)NC(=O)[C@H](N)Cc3c[nH]c4c(cccc34)-c3cc2cc(c3O)Oc2ccc(cc2)C[C@H]1C(=O)O | 7.5 | 
5 | 4.35 | 5.42 | CN[C@@H](Cc1ccc(Oc2cc3cc(c2O)-c2cccc4c(c[nH]c24)C[C@@H](N)C(=O)N[C@H](c2cc(Cl)c(O)c(Cl)c2)C(=O)N[C@H]3C(=O)N[C@@H](C(=O)O)c2cc(Cl)c(O)c(Cl)c2)cc1)C(=O)O |  | 
6 | 4.90 | 6.10 | CN1C(=O)[C@@H](c2cc(Cl)c(O)c(Cl)c2)NC(=O)[C@@H]2NC(=O)[C@@H](c3cc(Cl)c(O)c(Cl)c3)NC(=O)[C@H](NC(=O)C(=O)c3cc(Cl)c(O)c(Cl)c3)CC3C(=O)Nc4cc(ccc43)-c3cc2cc(c3O)Oc2ccc(cc2)C[C@H]1C(=O)N[C@@H](C(=O)O)c1ccc(O)cc1 (stereo partly drawn) [COMPLESTATINS A] |  | 
7 | < 4.00 | 4.55 | CN[C@@H](Cc1ccc(Oc2cc3cc(c2O)-c2cccc4c(c[nH]c24)C[C@@H](N)C(=O)N[C@H](c2cc(Cl)c(O)c(Cl)c2)C(=O)N[C@H]3C(=O)O)cc1)C(=O)O |  | 
8 | 4.07 | 5.11 | CN(C(=O)[C@H](N)c1cc(Cl)c(O)c(Cl)c1)[C@@H](Cc1ccc(Oc2cc3cc(c2O)-c2cccc4c(c[nH]c24)C[C@@H](N)C(=O)N[C@H](c2cc(Cl)c(O)c(Cl)c2)C(=O)N[C@H]3C(=O)O)cc1)C(=O)O |  | 
9 | 5.30 | 6.40 | CN1C(=O)[C@@H](c2cc(Cl)c(O)c(Cl)c2)NC(=O)[C@@H]2NC(=O)[C@@H](c3cc(Cl)c(O)c(Cl)c3)NC(=O)[C@H](NC(=O)C(=O)c3cc(Cl)c(O)c(Cl)c3)Cc3c[nH]c4c(cccc34)-c3cc2cc(c3O)Oc2ccc(cc2)C[C@H]1C(=O)N[C@@H](C(=O)O)c1ccc(O)cc1 [CHLOROPEPTIN] | 5 | 
